≈ marks a conversion by molar mass, not a printed value.
Legend:
Type in all cases: functional
[1] = test system: Candida albicans; test: Antimicrobial activity against Candida albicans GDH2346 dissociated biofilms at cell density of 10^8 cells/ml after 24 hrs by XTT assay; details: GDH2346, 24 h
How it was run: (§1)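 Biofilms grown from 1 x 10^6 cells/ml in RPMI on polystyrene 96-well plates, 48 h at 37°C in a moist chamber, then washed and scraped into 100 µl RPMI. Cells used undiluted (about 2 x 10^8 cells/ml equivalent) or diluted to a low density set against an A600 standard curve. A twofold drug series was added for 24 h at 37°C. Read-out was XTT/menadione at 490 nm.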

[2] = test system: Candida albicans; test: Antimicrobial activity against Chk1 deficient Candida albicans CHK21 dissociated biofilms at cell density of 10^8 cells/ml after 24 hrs by XTT assay; details: CHK21, 24 h; how it was run: as §1
[3] = test system: Candida albicans; test: Antimicrobial activity against Candida albicans GDH2346 at planktonic cell density of 10^8 cells/ml after 24 hrs by XTT assay; details: GDH2346, 24 h
How it was run: (§2)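 Planktonic yeast grown in YNB with 50 mM glucose at room temperature with shaking, subcultured to about 2 x 10^8 cells/ml, then washed and resuspended in MOPS-buffered RPMI 1640 with L-glutamine at the stated density. 100 µl of cells was mixed with 100 µl of a twofold drug series (prepared at 1,024 to 0.0313 µg/ml) and incubated for 24 h at 37°C. Read-out was XTT with 1 µM menadione at 37°C, absorbance at 490 nm.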

[4] = test system: Candida albicans; test: Antimicrobial activity against Candida albicans FH1 at planktonic cell density of 10^8 cells/ml after 24 hrs by XTT assay; details: FH1, 24 h; how it was run: as §2
[5] = test system: Candida albicans; test: Antimicrobial activity against Chk1 deficient Candida albicans CHK21 dissociated biofilms at cell density of 10^3 cells/ml after 24 hrs by XTT assay; details: CHK21, 24 h
How it was run: (§3)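 Polystyrene-well biofilms (48 h, 37°C) washed, then broken up in 100 µl RPMI by scraping and aspiration. Cells used undiluted (about 2 x 10^8 cells/ml equivalent) or adjusted by A600 against a hemacytometer-calibrated yeast standard curve. Drug exposure at 37°C for 48 h (caspofungin 24 h), then XTT/menadione read at 490 nm.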

[6] = test system: Candida albicans; test: Antimicrobial activity against Chk1 deficient Candida albicans CHK21 at planktonic cell density of 10^8 cells/ml after 24 hrs by XTT assay; details: CHK21, 24 h; how it was run: as §2
[7] = test system: Candida albicans; test: Antimicrobial activity against fluconazole-resistant Candida albicans FH5 at planktonic cell density of 10^8 cells/ml after 24 hrs by XTT assay; details: FH5, 24 h
How it was run: (§4)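 YNB-grown yeast (50 mM glucose, room temperature, shaken, to ~2 x 10^8 cells/ml) washed into MOPS-buffered RPMI 1640 with L-glutamine and set to the stated density. Exposed to twofold serial drug dilutions (1,024 to 0.0313 µg/ml) at 37°C, 48 h (caspofungin 24 h), with drug-free controls. Read-out: XTT (0.5 g/liter) plus 1 µM menadione, formazan at 490 nm.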

[8] = test system: Candida albicans; test: Antimicrobial activity against Cdr1, Cdr2 and Mdr1 deficient Candida albicans DSY1050 at planktonic cell density of 10^3 cells/ml after 24 hrs by XTT assay; details: DSY1050, 24 h; how it was run: as §2
[9] = test system: Candida albicans; test: Antimicrobial activity against Chk1 deficient Candida albicans CHK21 at planktonic cell density of 10^3 cells/ml after 24 hrs by XTT assay; details: CHK21, 24 h; how it was run: as §4
[10] = test system: Candida albicans; test: Antimicrobial activity against Candida albicans GDH2346 intact biofilms after 24 hrs by XTT assay; details: GDH2346, 24 h
How it was run: (§5)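 Intact biofilms formed from 1 x 10^6 cells/ml in RPMI in polystyrene microtiter wells, 48 h at 37°C in a moist chamber, then washed once and covered with 100 µl RPMI. A twofold drug series was added in the same well for 24 h at 37°C. Metabolic activity was read by XTT (0.5 g/liter, 1 µM menadione, up to 2 h) at 490 nm.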

[11] = test system: Candida albicans; test: Antimicrobial activity against Cdr1, Cdr2 and Mdr1 deficient Candida albicans DSY1050 at planktonic cell density of 10^8 cells/ml after 24 hrs by XTT assay; details: DSY1050, 24 h; how it was run: as §2
[12] = test system: Candida albicans; test: Antimicrobial activity against Cdr1, Cdr2 and Mdr1 deficient Candida albicans DSY1050 dissociated biofilms at cell density of 10^3 cells/ml after 24 hrs by XTT assay; details: DSY1050, 24 h; how it was run: as §1
[13] = test system: Candida albicans; test: Antimicrobial activity against fluconazole-resistant Candida albicans FH5 at planktonic cell density of 10^3 cells/ml after 24 hrs by XTT assay; details: FH5, 24 h; how it was run: as §4
[14] = test system: Candida albicans; test: Antimicrobial activity against Candida albicans FH1 intact biofilms after 24 hrs by XTT assay; details: FH1, 24 h; how it was run: as §5
[15] = test system: Candida albicans; test: Antimicrobial activity against Candida albicans FH1 dissociated biofilms at cell density of 10^3 cells/ml after 24 hrs by XTT assay; details: FH1, 24 h; how it was run: as §3
[16] = test system: Candida albicans; test: Antimicrobial activity against Candida albicans SC5314 dissociated biofilms at cell density of 10^8 cells/ml after 24 hrs by XTT assay; details: SC5314, 24 h; how it was run: as §1
[17] = test system: Candida albicans; test: Antimicrobial activity against fluconazole-resistant Candida albicans FH5 dissociated biofilms at cell density of 10^8 cells/ml after 24 hrs by XTT assay; details: FH5, 24 h; how it was run: as §3
[18] = test system: Candida albicans; test: Antimicrobial activity against Candida albicans SC5314 at planktonic cell density of 10^3 cells/ml after 24 hrs by XTT assay; details: SC5314, 24 h; how it was run: as §2
[19] = test system: Candida albicans; test: Antimicrobial activity against Candida albicans GDH2346 at planktonic cell density of 10^3 cells/ml after 24 hrs by XTT assay; details: GDH2346, 24 h; how it was run: as §2
[20] = test system: Candida albicans; test: Antimicrobial activity against Cdr1, Cdr2 and Mdr1 deficient Candida albicans DSY1050 intact biofilms after 24 hrs by XTT assay; details: DSY1050, 24 h; how it was run: as §5
[21] = test system: Candida albicans; test: Antimicrobial activity against Candida albicans GDH2346 dissociated biofilms at cell density of 10^3 cells/ml after 24 hrs by XTT assay; details: GDH2346, 24 h; how it was run: as §1
[22] = test system: Candida albicans; test: Antimicrobial activity against Candida albicans FH1 at planktonic cell density of 10^3 cells/ml after 24 hrs by XTT assay; details: FH1, 24 h; how it was run: as §4
[23] = test system: Candida albicans; test: Antimicrobial activity against Candida albicans SC5314 intact biofilms after 24 hrs by XTT assay; details: SC5314, 24 h; how it was run: as §5
[24] = test system: Candida albicans; test: Antimicrobial activity against fluconazole-resistant Candida albicans FH5 dissociated biofilms at cell density of 10^3 cells/ml after 24 hrs by XTT assay; details: FH5, 24 h; how it was run: as §3
[25] = test system: Candida albicans; test: Antimicrobial activity against fluconazole-resistant Candida albicans FH5 intact biofilms after 24 hrs by XTT assay; details: FH5, 24 h
How it was run: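 Biofilm seeded at 1 x 10^6 cells/ml in RPMI in polystyrene microtiter wells and grown 48 h at 37°C in a moist chamber. Washed once and drug added to the same well (twofold dilutions, 1,024 to 0.0313 µg/ml) for 48 h at 37°C (caspofungin 24 h). Read-out: XTT/menadione reduction at 490 nm.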

[26] = test system: Candida albicans; test: Antimicrobial activity against Chk1 deficient Candida albicans CHK21 intact biofilms after 24 hrs by XTT assay; details: CHK21, 24 h; how it was run: as §5
[27] = test system: Candida albicans; test: Antimicrobial activity against Candida albicans SC5314 at planktonic cell density of 10^8 cells/ml after 24 hrs by XTT assay; details: SC5314, 24 h; how it was run: as §2
[28] = test system: Candida albicans; test: Antimicrobial activity against Candida albicans FH1 dissociated biofilms at cell density of 10^8 cells/ml after 24 hrs by XTT assay; details: FH1, 24 h; how it was run: as §1
[29] = test system: Candida albicans; test: Antimicrobial activity against Cdr1, Cdr2 and Mdr1 deficient Candida albicans DSY1050 dissociated biofilms at cell density of 10^8 cells/ml after 24 hrs by XTT assay; details: DSY1050, 24 h; how it was run: as §1
[30] = test system: Candida albicans; test: Antimicrobial activity against Candida albicans SC5314 dissociated biofilms at cell density of 10^3 cells/ml after 24 hrs by XTT assay; details: SC5314, 24 h; how it was run: as §3

SMILES: CC[C@H](C)C[C@H](C)CCCCCCCCC(=O)N[C@H]1C[C@@H](O)[C@@H](NCCN)NC(=O)[C@@H]2[C@@H](O)CCN2C(=O)[C@H]([C@H](O)CCN)NC(=O)[C@H]([C@H](O)[C@@H](O)c2ccc(O)cc2)NC(=O)[C@@H]2C[C@@H](O)CN2C(=O)[C@H]([C@@H](C)O)NC1=O [CASPOFUNGIN]
- MIC80 [1]: > 32 µg/mL
- MIC80 [2]: > 32 µg/mL
- MIC80 [3]: > 32 µg/mL
- MIC80 [4]: > 32 µg/mL
- MIC80 [5]: 0.5 µg/mL (≈ 0.457 µM)
- MIC80 [6]: > 32 µg/mL
- MIC80 [7]: > 32 µg/mL
- MIC80 [8]: 0.25 µg/mL (≈ 0.229 µM)
- MIC80 [9]: 0.5 µg/mL (≈ 0.457 µM)
- MIC80 [10]: > 32 µg/mL
- MIC80 [11]: > 32 µg/mL
- MIC80 [12]: 0.25 µg/mL (≈ 0.229 µM)
- MIC80 [13]: 0.5 µg/mL (≈ 0.457 µM)
- MIC80 [14]: > 32 µg/mL
- MIC80 [15]: 0.5 µg/mL (≈ 0.457 µM)
- MIC80 [16]: > 32 µg/mL
- MIC80 [17]: > 32 µg/mL
- MIC80 [18]: 0.25 µg/mL (≈ 0.229 µM)
- MIC80 [19]: 0.125 µg/mL (≈ 0.114 µM)
- MIC80 [20]: > 32 µg/mL
- MIC80 [21]: 0.25 µg/mL (≈ 0.229 µM)
- MIC80 [22]: 0.5 µg/mL (≈ 0.457 µM)
- MIC80 [23]: > 32 µg/mL
- MIC80 [24]: 0.5 µg/mL (≈ 0.457 µM)
- MIC80 [25]: > 32 µg/mL
- MIC80 [26]: > 32 µg/mL
- MIC80 [27]: > 32 µg/mL
- MIC80 [28]: > 32 µg/mL
- MIC80 [29]: > 32 µg/mL
- MIC80 [30]: 0.5 µg/mL (≈ 0.457 µM)
